# ChEMBL document CHEMBL3588746, “Using click chemistry toward novel 1,2,3-triazole-linked dopamine D3 receptor ligands” (Bioorg Med Chem, 2015)
# Columns and labels:
# D(2) dopamine receptor = D(2) dopamine receptor (Homo sapiens, UniProt P14416); assay: Displacement of [3H]-N-methylspiperone from human dopamine D2 receptor expressed in HEK293 cell membranes after 1 hr by liquid scintillation counting analysis
# D(4) dopamine receptor = target: T1, D(4) dopamine receptor (Homo sapiens, UniProt P21917); assay: Displacement of [3H]-N-methylspiperone from human dopamine D4 receptor expressed in HEK293 cell membranes after 1 hr by liquid scintillation counting analysis
# T1 sequence (P21917 whole entry): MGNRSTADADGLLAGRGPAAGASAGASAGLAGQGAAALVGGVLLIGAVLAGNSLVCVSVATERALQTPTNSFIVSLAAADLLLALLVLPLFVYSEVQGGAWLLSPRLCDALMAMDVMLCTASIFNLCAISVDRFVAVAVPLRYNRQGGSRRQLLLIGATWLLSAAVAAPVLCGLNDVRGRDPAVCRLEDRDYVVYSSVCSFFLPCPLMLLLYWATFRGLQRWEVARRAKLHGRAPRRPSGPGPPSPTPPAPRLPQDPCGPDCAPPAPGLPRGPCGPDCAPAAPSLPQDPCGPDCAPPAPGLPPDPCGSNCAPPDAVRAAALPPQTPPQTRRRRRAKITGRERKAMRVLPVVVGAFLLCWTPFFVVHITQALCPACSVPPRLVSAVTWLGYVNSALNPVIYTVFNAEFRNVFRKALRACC
# D(3) dopamine receptor = D(3) dopamine receptor (Homo sapiens, UniProt P35462); assay: Displacement of [3H]-N-methylspiperone from human dopamine D3 receptor expressed in HEK293 cell membranes after 1 hr by liquid scintillation counting analysis
# Homo sapiens = species on record: Homo sapiens; assay: Selectivity ratio of Ki for human dopamine D2 receptor to Ki for human dopamine D3 receptor
# Outline: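 Ki values from [3H]N-methylspiperone (0.4 nM) competition in membranes from HEK293 cells stably expressing human D2R or D3R, 10 μg protein per tube. Incubated 1 h at room temperature in triplicate, with 10 μM butaclamol defining nonspecific binding. […] Ratio is D2R Ki divided by D3R Ki.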
# [1] = Metabolic stability in mouse liver microsomes assessed as compound remaining at 1 uM after 60 mins by LC/MS/MS analysis in presence of NADPH regenerating system; assay type: ADME; conditions: read-out: Stability
# [2] = Metabolic stability in mouse liver microsomes assessed as compound remaining at 1 uM after 30 mins by LC/MS/MS analysis in presence of NADPH regenerating system; assay type: ADME; conditions: read-out: Stability
# Outline: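 Mouse liver microsomes at 0.2 mg/mL with compound at 1 μM final, in 100 mM potassium phosphate pH 7.4. Reaction started by adding microsomes, triplicate. Sampled at 0, 30 and 60 min and quenched with ice-cold acetonitrile plus internal standard. Percent parent remaining measured by LC/MS/MS. Controls lacking NADPH were run; testosterone served as positive control.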
# D(3) dopamine receptor, sequence (P35462 whole entry): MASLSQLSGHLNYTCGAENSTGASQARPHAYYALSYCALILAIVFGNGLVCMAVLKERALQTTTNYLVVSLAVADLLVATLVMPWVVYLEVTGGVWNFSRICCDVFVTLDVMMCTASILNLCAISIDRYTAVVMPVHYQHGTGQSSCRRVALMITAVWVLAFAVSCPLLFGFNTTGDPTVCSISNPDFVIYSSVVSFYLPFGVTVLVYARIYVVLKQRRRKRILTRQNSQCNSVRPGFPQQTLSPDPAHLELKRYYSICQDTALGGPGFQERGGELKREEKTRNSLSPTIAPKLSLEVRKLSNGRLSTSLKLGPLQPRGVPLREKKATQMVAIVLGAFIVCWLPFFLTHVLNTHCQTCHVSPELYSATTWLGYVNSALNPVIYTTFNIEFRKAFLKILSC
# D(2) dopamine receptor, sequence (P14416 whole entry): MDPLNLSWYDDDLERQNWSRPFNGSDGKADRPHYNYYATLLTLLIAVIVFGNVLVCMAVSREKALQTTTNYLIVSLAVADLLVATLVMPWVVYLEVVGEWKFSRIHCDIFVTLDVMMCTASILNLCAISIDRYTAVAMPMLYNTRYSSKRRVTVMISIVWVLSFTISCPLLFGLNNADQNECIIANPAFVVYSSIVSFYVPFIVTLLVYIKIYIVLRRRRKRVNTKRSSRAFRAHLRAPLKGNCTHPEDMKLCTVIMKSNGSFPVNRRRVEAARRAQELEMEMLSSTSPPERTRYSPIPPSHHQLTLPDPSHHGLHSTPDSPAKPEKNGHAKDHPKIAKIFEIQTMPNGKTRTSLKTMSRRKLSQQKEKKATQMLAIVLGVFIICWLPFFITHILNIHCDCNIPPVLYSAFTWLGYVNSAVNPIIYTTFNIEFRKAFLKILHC
SMILES,Ki (D(2) dopamine receptor) [nM],Ki (D(4) dopamine receptor) [nM],Ki (D(3) dopamine receptor) [nM],Ratio Ki (Homo sapiens),"remaining at 1 h, 1 µM [1] [%]","remaining at 0.5 h, 1 µM [2] [%]"
COc1ccccc1N1CCN(CCCCn2cc(-c3ccc4[nH]ccc4c3)nn2)CC1,43.7,222,5.48,8,–,–
Clc1cccc(N2CCN(CCCCn3cc(-c4ccc5ncccc5c4)nn3)CC2)c1Cl,53.9,> 1000,1.35,40,–,–
COc1ccccc1N1CCN(CCCCc2cn(-c3ccc4c(c3)Cc3ccccc3-4)nn2)CC1,57.2,329,1.59,36,–,–
COc1ccccc1N1CCN(CC(O)CCn2cc(-c3ccc4ncccc4c3)nn2)CC1 (racemic),424,> 3000,68.2,6.2,–,–
COc1ccccc1N1CCN(CCCCc2cn(-c3ccc4ccccc4c3)nn2)CC1,31.5,299,2.93,11,–,–
COc1ccccc1-c1cn(CCC(O)CN2CCN(c3ccccc3OC)CC2)nn1 (racemic),1020,> 3000,493,2.1,–,–
COc1ccccc1N1CCN(CCCCc2cn(-c3ccc4[nH]ccc4c3)nn2)CC1,51.8,353,3.1,17,–,–
Clc1cccc(N2CCN(CCCCn3cc(-c4ccc5[nH]ccc5c4)nn3)CC2)c1Cl,56.1,> 2000,1.47,38,–,–
OC(CCn1cc(-c2ccc(-c3ccccc3)cc2)nn1)CN1CCN(c2cccc(Cl)c2Cl)CC1 (racemic),15100,> 7000,55.8,270,–,–
COc1ccccc1N1CCN(CCCCc2cn(-c3cccc4ncccc34)nn2)CC1,83.4,> 1000,13.1,6.4,–,–
COc1ccccc1N1CCN(CC(O)CCn2cc(-c3ccc4c(c3)Cc3ccccc3-4)nn2)CC1 (racemic),607,> 1000,18.5,33,–,–
OC(CCn1cc(-c2ccc3[nH]ccc3c2)nn1)CN1CCN(c2cccc(Cl)c2Cl)CC1 (racemic),963,–,5.85,165,35,45
Clc1cccc(N2CCN(CCCCn3cc(-c4ccc(-c5ccccc5)cc4)nn3)CC2)c1Cl,2590,> 10000,8.32,311,–,–
COc1ccccc1N1CCN(CC(O)CCn2cc(-c3ccc4ccccc4c3)nn2)CC1 (racemic),189,> 2000,40.7,4.6,–,–
O=C(NCCC(O)CN1CCN(c2cccc(Cl)c2Cl)CC1)c1cnc2ccccc2c1 (stereo unspecified),321,–,2.91,110,4,–
COc1ccccc1N1CCN(CC(O)CCn2cc(-c3ccc4[nH]ccc4c3)nn2)CC1 (racemic),789,–,33.6,23,27,44
COc1ccccc1N1CCN(CCCCn2cc(-c3ccc(-c4ccccc4)cc3)nn2)CC1,69,425,5.88,12,–,–
COc1ccccc1N1CCN(CCCCn2cc(-c3ccc4c(c3)Cc3ccccc3-4)nn2)CC1,50.1,588,5.55,9,–,–
COc1ccccc1N1CCN(CCCCn2cc(-c3ccc4ncccc4c3)nn2)CC1,42.5,269,6.73,6.3,–,–

# The next lines start with the values.
Ki (D(2) dopamine receptor) [nM],Ki (D(4) dopamine receptor) [nM],Ki (D(3) dopamine receptor) [nM],Ratio Ki (Homo sapiens),"remaining at 1 h, 1 µM [1] [%]","remaining at 0.5 h, 1 µM [2] [%]",SMILES
46.6,510,1,47,–,–,Clc1cccc(N2CCN(CCCCc3cn(-c4ccc5[nH]ccc5c4)nn3)CC2)c1Cl
137,480,22.9,6,–,–,COc1ccccc1N1CCN(CCCCn2cc(-c3ccccc3)nn2)CC1
424,4450,5.05,84,–,–,Clc1cccc(N2CCN(CCCCc3cn(-c4ccc5c(c4)Cc4ccccc4-5)nn3)CC2)c1Cl
1210,> 3000,173,7,–,–,COc1ccccc1N1CCN(CC(O)CCn2cc(-c3ccccc3)nn2)CC1 (racemic)
103,> 1000,7.7,13,–,–,Clc1cccc(N2CCN(CCCCn3cc(-c4ccc5ccccc5c4)nn3)CC2)c1Cl
23.3,232,11.1,2.1,–,–,COc1ccccc1N1CCN(CCCCn2cc(-c3ccc4ccccc4c3)nn2)CC1
53.6,486,5.42,10,–,–,COc1ccccc1N1CCN(CCCCc2cn(-c3ccccc3)nn2)CC1
244,–,18,14,26,–,OC(CCn1cc(-c2cnc3ccccc3c2)nn1)CN1CCN(c2cccc(Cl)c2Cl)CC1 (racemic)
819,> 2000,30.5,27,–,–,COc1ccccc1N1CCN(CC(O)CCn2cc(-c3ccc(-c4ccccc4)cc3)nn2)CC1 (racemic)
885,> 20000,14,63,–,–,Clc1cccc(N2CCN(CCCCn3cc(-c4ccc5c(c4)Cc4ccccc4-5)nn3)CC2)c1Cl
18800,> 20000,25.2,745,–,–,OC(CCn1cc(-c2ccc3ccccc3c2)nn1)CN1CCN(c2cccc(Cl)c2Cl)CC1 (racemic)
80.8,> 2000,3.8,21,–,–,Clc1cccc(N2CCN(CCCCc3cn(-c4ccc5ccccc5c4)nn3)CC2)c1Cl
